These results are taken from ChEMBL document CHEMBL4138104, “Indole carboxylic acid esters of melampomagnolide B are potent anticancer agents against both hematological and solid tumor cells” (Eur J Med Chem, 2017).

Holding throughout (type): functional
One assay is filed under the species Rattus norvegicus. Put plainly: Inhibition of colony formation of rat 9LSF cells at 5 to 20 uM after 48 hrs by colony formation assay. In short, it runs like this: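 9L-SF cells were seeded in 60 mm dishes to reach 50% confluence (6.65×10^4 cells/cm²) after 24 h. They were treated 48 h with drug serially diluted from DMSO stock (max 0.05% DMSO), then rinsed, trypsinized, counted and seeded in triplicate flasks for colonies. Lethally irradiated (25 Gy) feeders kept density at 2,000 cells/cm². Survival was normalized to control plating efficiency, with three experiments.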

The nature of assay [1]: Potency index, ratio of melampomagnolide-B EC50 to compound EC50 for human M9-ENL1 cells. In short, it runs like this: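 M9-ENL1 AML cells, derived by MLL-ENL transduction of human blood cells, were plated at 10^6 cells/mL in alpha-MEM with 5% human plasma, 20% FBS, SCF, IL-3, IL-7 and FLT3 ligand. Exposure was 24 h. Non-apoptotic (Annexin V/7-AAD double-negative) fraction was normalized to vehicle, in triplicate, to give EC50. PTL and MMB were run as reference controls.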

A short description of assay [2]: Cytotoxicity against human M9-ENL1 cells assessed as reduction in cell viability by trypan blue staining-based assay. The method, boiled down:
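M9-ENL1 AML cells (MLL-ENL-transduced human blood cells) plated at 10^6 cells/mL in alpha-MEM with 5% human plasma, 20% FBS, SCF, IL-3, IL-7 and FLT3. Drug diluted from DMSO stock into PBS, final DMSO ≤0.5%. After 24 h exposure, dead cells assessed by trypan blue and by flow cytometry (Annexin V/PI or Annexin V/7-AAD). Viability normalized to vehicle; EC50 from dose-response curves; triplicate.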

The structures appear in SMILES notation. Activity calls are given as the source filed them. No cut-off for these calls is given here.

Take `C=C1C(=O)O[C@H]2[C@H]1CC/C(CO)=C\CC[C@@]1(C)O[C@@H]21`: the inhibition entry in the assay filed under Rattus norvegicus was “Active”. In the case of `C=C1C(=O)O[C@@H]2[C@H]3O[C@]3(C)CC/C=C(/COC(=O)c3ccc4cc[nH]c4c3)CC[C@@H]12`, the “Ratio IC50” value in assay [1] is on record as 2 - 20. Besides, in assay [2], the EC50 is 2500 nM. Taken in the same sequence, the figures for `C=C1C(=O)O[C@@H]2[C@H]3O[C@]3(C)CC/C=C(/COC(=O)Cc3c(C)n(C(=O)c4ccc(Cl)cc4)c4ccc(OC)cc34)CC[C@@H]12` were 2 - 20 and 2700 nM. `C=C1C(=O)O[C@@H]2[C@H]3O[C@]3(C)CC/C=C(/COC(=O)c3sc4ccccc4c3Cl)CC[C@@H]12`: the “Ratio IC50” value in assay [1] was 2 - 20. Further, the EC50 in assay [2] was 2100 nM. Regarding `C=C1C(=O)O[C@@H]2[C@H]3O[C@]3(C)CC/C=C(/COC(=O)Cc3c[nH]c4ccccc34)CC[C@@H]12`, the “Ratio IC50” value in assay [1] is on record as 2 - 20. Further, the EC50 in assay [2] is 4000 nM.

Take `O=C(O)c1cc2ccccc2[nH]1`: in the assay listed under Rattus norvegicus, the inhibition result is “Active”. As for `C=C1C(=O)O[C@@H]2[C@H]3O[C@]3(C)CC/C=C(/COC(=O)c3ccc4[nH]ccc4c3)CC[C@@H]12`, the “Ratio IC50” value in assay [1] was 2 - 20. For the same compound, in assay [2], the EC50 stood at 3000 nM.
